Data reported in paper PMC4019989 (Clinical cancer research : an official journal of the …, 2009).
Where two headings read alike, the source gives them in different places.

Assays:
[1] = system: relapsed or refractory hematologic malignancies; test: Antitumor activity; format: in vivo, human
Procedure, shortened: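 Relapsed/refractory MM, NHL, Hodgkin's or Waldenström's patients got the test compound as an i.v. push over 1–2 min on days 1–5, then 9 d rest (14-d cycles). Doses were 1.2–20 mg/m2, escalated in cohorts of three, continued until unacceptable toxicity or progression. Response used EBMT criteria (MM) and International Working Group criteria (NHL, Hodgkin's). For Waldenström's: complete = total resolution, partial = >50% resolution with no new disease.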

[2] = system: chymotrypsin-like activity of the proteasome; details: rats; i.v. for 5 consecutive days; multiple tissues; well tolerated; cited from earlier work
[3] = system: chymotrypsin-like activity of the proteasome; details: monkeys; i.v. for 5 consecutive days; multiple tissues; well tolerated; cited from earlier work
[4] = system: primary acute myeloid leukemia blasts; details: tested at nanomolar levels (0.1-100 nmol/L); cited from earlier work
[5] = system: bortezomib-resistant MM cell lines; details: bortezomib-resistant MM cell lines and patient samples; cited from earlier work

## CC(C)C[C@H](NC(=O)[C@H](CCc1ccccc1)NC(=O)CN1CCOCC1)C(=O)N[C@@H](Cc1ccccc1)C(=O)N[C@@H](CC(C)C)C(=O)[C@@]1(C)CO1 [carfilzomib]
[1]; 28 of 29 patients evaluable, all responders treated at 11 mg/m^2 and higher
  Subjects achieving objective tumor responses: Four
[1]; across all dose cohorts and diagnoses
  Subjects with stable disease: nine
[1]; all cohorts
  Patients with progressive disease while on study: 15 patients
[1]; eight cycles
  Average duration on therapy of subjects with stable disease: 116 days
[1]; person with IgA MM, 11 mg/m^2
  IgA level by the end of the fifth cycle: 235 mg/dL
[1]; person with IgA MM, 11 mg/m^2, from 709 mg/dL
  IgA level within two cycles (10 doses): 297 mg/dL
[1]; person with Waldenström's macroglobulinemia, after two cycles of 15 mg/m^2
  reduction in serum M-protein: 25%
[1]; treated at or above 11 mg/m^2, two MM, one Waldenström's macroglobulinemia
  Objective responses in subjects with plasma cell dyscrasias: Three of six
[2]
  Proteasome (chymotrypsin-like activity) inhibition: > 80%
[3]
  Proteasome (chymotrypsin-like activity) inhibition: > 80%
[4]
  autocrine- and cytokine-dependent proliferation: inhibited autocrine- and cytokine-dependent proliferation
[5]
  Proliferation and apoptosis: inhibited proliferation and induced apoptosis
